In ChEMBL document CHEMBL1275461, “Early bactericidal activity and pharmacokinetics of the diarylquinoline TMC207 in treatment of pulmonary tuberculosis” (Antimicrob Agents Chemother, 2008):

How the values were obtained:
Homo sapiens [1] = test: Cardiotoxicity in pulmonary tuberculosis patient assessed as increase in QT interval at 300 mg/kg, po once daily for 7 days; type: toxicity, organism-based; set-up: dose 300 mg/kg, route oral; conditions: in vivo, 168 h
[2] = tested on: Mycobacterium tuberculosis; test: Bactericidal activity against Mycobacterium tuberculosis in pulmonary tuberculosis patient assessed as reduction in sputum bacterial count at 300 mg/kg, po once daily measured on day 8 after starting standard TB therapy; type: functional
Summary of the method: (§1)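 Hospitalized treatment-naïve smear-positive patients took oral doses once daily, observed, after breakfast. Sputum was pooled over 16 h overnight at baseline, after each of the 7 dosing days, and on the night after the first standard-therapy dose. Sputum was stirred, digested with dithiothreitol for 20 min at room temperature, and diluted 10-fold. Dilutions were plated in quadruplicate on selective 7H11 agar and counted after 3-4 weeks at 37°C at 20-200 colonies. The read-out was change in log10 CFU/ml from baseline, with a count of 0 set to log 0.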

[3] = tested on: Mycobacterium tuberculosis; test: Bactericidal activity against Mycobacterium tuberculosis in pulmonary tuberculosis patient assessed as reduction in sputum bacterial count at 300 […], po once daily measured after 2 days; type: functional; summary of the method: as §1
[4] = tested on: Mycobacterium tuberculosis; test: Bactericidal activity against Mycobacterium tuberculosis in pulmonary tuberculosis patient assessed as reduction in sputum bacterial count at 300 mg/kg, po once daily measured after 4 days; type: functional; summary of the method: as §1
[5] = tested on: Mycobacterium tuberculosis; test: Bactericidal activity against Mycobacterium tuberculosis in pulmonary tuberculosis patient assessed as reduction in sputum bacterial count at 300 mg/kg, po once daily measured after 5 days; type: functional; summary of the method: as §1
[6] = tested on: Mycobacterium tuberculosis; test: Bactericidal activity against Mycobacterium tuberculosis in pulmonary tuberculosis patient assessed as reduction in sputum bacterial count at 300 […], po once daily measured after 3 days; type: functional; summary of the method: as §1
[7] = tested on: Mycobacterium tuberculosis; test: Bactericidal activity against Mycobacterium tuberculosis in pulmonary tuberculosis patient assessed as reduction in sputum bacterial count at 300 mg/kg, po once daily measured after 6 days; type: functional; summary of the method: as §1
[8] = tested on: Mycobacterium tuberculosis; test: Bactericidal activity against Mycobacterium tuberculosis in pulmonary tuberculosis patient assessed as reduction in sputum bacterial count at 300 mg/kg, po once daily measured after 7 days; type: functional; summary of the method: as §1
Homo sapiens [9] = test: Toxicity in pulmonary tuberculosis patient assessed as hemoptysis at 300 mg/kg, po once daily; type: organism-based; set-up: dose 300 mg/kg, route oral; conditions: in vivo
[10] = tested on: Mycobacterium tuberculosis; test: Bactericidal activity against Mycobacterium tuberculosis in pulmonary tuberculosis patient assessed as reduction in sputum bacterial count at 300 […], po once daily measured after 1 day; type: functional; summary of the method: as §1
[11] = tested on: Mycobacterium tuberculosis; test: Bactericidal activity against Mycobacterium tuberculosis in pulmonary tuberculosis patient assessed as reduction in sputum bacterial count at 600 […], po once daily measured after 1 day; type: functional; summary of the method: as §1
[12] = tested on: Mycobacterium tuberculosis; test: Bactericidal activity against Mycobacterium tuberculosis in pulmonary tuberculosis patient assessed as reduction in sputum bacterial count at 600 mg/kg, po once daily measured on day 8 after starting standard TB therapy; type: functional; summary of the method: as §1
[13] = tested on: Mycobacterium tuberculosis; test: Bactericidal activity against Mycobacterium tuberculosis in pulmonary tuberculosis patient assessed as reduction in sputum bacterial count at 600 mg/kg, po once daily measured after 4 days; type: functional; summary of the method: as §1
[14] = tested on: Mycobacterium tuberculosis; test: Bactericidal activity against Mycobacterium tuberculosis in pulmonary tuberculosis patient assessed as reduction in sputum bacterial count at 600 mg/kg, po once daily measured after 7 days; type: functional; summary of the method: as §1
Homo sapiens [15] = test: Cardiotoxicity in pulmonary tuberculosis patient assessed as increase in QT interval at 600 mg/kg, po once daily for 7 days; type: toxicity, organism-based; set-up: dose 600 mg/kg, route oral; conditions: in vivo, 168 h
[16] = tested on: Mycobacterium tuberculosis; test: Bactericidal activity against Mycobacterium tuberculosis in pulmonary tuberculosis patient assessed as reduction in sputum bacterial count at 600 mg/kg, po once daily measured after 2 days; type: functional; summary of the method: as §1
[17] = tested on: Mycobacterium tuberculosis; test: Bactericidal activity against Mycobacterium tuberculosis in pulmonary tuberculosis patient assessed as reduction in sputum bacterial count at 600 mg/kg, po once daily measured after 6 days; type: functional; summary of the method: as §1
[18] = tested on: Mycobacterium tuberculosis; test: Bactericidal activity against Mycobacterium tuberculosis in pulmonary tuberculosis patient assessed as reduction in sputum bacterial count at 600 mg/kg, po once daily measured after 3 days; type: functional; summary of the method: as §1

## NNC(=O)c1ccncc1 [ISONIAZID]
Homo sapiens [1]
  Time: 20.2 ms
[2]
  log10CFU/ml: -1.94
[3]
  log10CFU/ml: -0.57
[4]
  log10CFU/ml: -1.32
[5]
  log10CFU/ml: -1.41
[6]
  log10CFU/ml: -1.34
[7]
  log10CFU/ml: -1.68
[8]
  log10CFU/ml: -1.88
Homo sapiens [9]
  Activity: 13.3%
[10]
  log10CFU/ml: -0.43

## CO[C@H]1/C=C/O[C@@]2(C)Oc3c(C)c(O)c4c(O)c(c(/C=N/N5CCN(C)CC5)c(O)c4c3C2=O)NC(=O)/C(C)=C\C=C\[C@H](C)[C@H](O)[C@@H](C)[C@@H](O)[C@@H](C)[C@H](OC(C)=O)[C@@H]1C [RIFAMPIN]
[11]
  log10CFU/ml: -0.28
[12]
  log10CFU/ml: -1.82
[13]
  log10CFU/ml: -1.17
[14]
  log10CFU/ml: -1.7
Homo sapiens [15]
  Time: 13 ms
[16]
  log10CFU/ml: -0.88
[17]
  log10CFU/ml: -1.55
[18]
  log10CFU/ml: -0.89
